Experimental data published in ChEMBL document CHEMBL1122125, “Synthesis and in vivo antitumor activity of potential 5-fluorouracil prodrugs” (1982).

How the values were obtained:
Mus musculus [1] = test: Antitumor activity was determined for average 7-day weight change against P-388 leukemia in mice at a dose of 75 mg/kg; assay type: functional
How it was run: (§1)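 Male B6D2F1J mice given 10⁶ P-388 cells ip on day 0, then treated ip once daily on days 1-4 (qd × 4), 5 mice per dose group. Compounds dosed in sterile saline, except one lipophilic thioether given in 10% Tween 80. Mice weighed on days 1 and 7; mean weight per mouse on day 1 and 7-day weight change reported in g and as percent.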

Mus musculus [2] = test: Antitumor activity was determined for survival range of mice against P-388 leukemia in mice at a dose of 300 mg/kg; assay type: functional
How it was run: (§2)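 Male B6D2F1J mice implanted ip with 10⁶ P-388 cells on day 0; test agents given ip on days 1–4 (qd × 4) in sterile saline, or in 10% Tween 80 for the lipophilic thioether. Groups of 5 treated mice, with 10–17 untreated controls per experiment. Mice weighed on days 1 and 7 to give the 7-day weight change in g and %. Survival recorded in days as median and range.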

Mus musculus [3] = test: Antitumor activity was determined for average 7-day weight change against P-388 leukemia in mice at a dose of 300 mg/kg; assay type: functional; how it was run: as §1
Mus musculus [4] = test: Antitumor activity was determined for survival range of mice against P-388 leukemia in mice at a dose of 75 mg/kg; assay type: functional
How it was run: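 Male B6D2F1J mice, 5 per dose group, implanted ip with 10⁶ P-388 leukemia cells on day 0. Drug given ip daily on days 1-4 (qd × 4) in sterile saline, or in 10% Tween 80 for the butyl thioether. Survival range recorded in days. Untreated control groups had 10-17 animals per experiment. Mice weighed on days 1 and 7.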

Mus musculus [5] = test: Antitumor activity was determined for average weight on day 1 against P-388 leukemia in mice at a dose of 150 mg/kg; assay type: functional; how it was run: as §1
Mus musculus [6] = test: Antitumor activity was determined for average 7-day weight change against P-388 leukemia in mice at a dose of 150 mg/kg; assay type: functional; how it was run: as §1
Mus musculus [7] = test: Antitumor activity was determined for survival range of mice against P-388 leukemia in mice at a dose of 600 mg/kg; assay type: functional; how it was run: as §2
Mus musculus [8] = test: Antitumor activity was determined for median survival of mice against P-388 leukemia in mice at a dose of 150 mg/kg; assay type: functional; how it was run: as §2
Mus musculus [9] = test: Antitumor activity was determined for 7-day average percent weight change against P-388 leukemia in mice at a dose of 75 mg/kg; assay type: functional; how it was run: as §1
Mus musculus [10] = test: Antitumor activity was determined for average weight on day 1 against P-388 leukemia in mice at a dose of 600 mg/kg; assay type: functional
How it was run: (§3)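 Male B6D2F1J mice, groups of 5, inoculated ip with 10⁶ P-388 cells on day 0. Drug given ip on days 1-4 (qd × 4) in sterile saline, or in 10% Tween 80 for the poorly water-soluble thioether. Average weight per mouse recorded on day 1, with reweighing on day 7 for percent weight change. Untreated control groups had 10-17 animals per experiment.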

Mus musculus [11] = test: Percent increase in life span against P-388 leukemia in mice was determined at a dose of 75 mg/kg; assay type: functional; details: P388
How it was run: (§4)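 Male B6D2F1J mice, 5 per dose group, received 10⁶ P-388 cells ip on day 0. Dosing was ip qd × 4 on days 1-4 in sterile saline, or 10% Tween 80 for the butyl thioether. Median survival times of treated (T) and untreated control (C, 10-17 mice) groups were compared: %ILS = [(T/C) − 1]100. Weights taken on days 1 and 7.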

Mus musculus [12] = test: Antitumor activity was determined for average weight on day 1 against P-388 leukemia in mice at a dose of 75 mg/kg; assay type: functional; how it was run: as §3
Mus musculus [13] = test: Antitumor activity was determined for median survival of mice against P-388 leukemia in mice at a dose of 300 mg/kg; assay type: functional; how it was run: as §2
Mus musculus [14] = test: Antitumor activity was determined for 7-day average percent weight change against P-388 leukemia in mice at a dose of 150 mg/kg; assay type: functional; how it was run: as §1
Mus musculus [15] = test: Percent increase in life span against P-388 leukemia in mice was determined at a dose of 600 mg/kg; assay type: functional; details: P388; how it was run: as §4
Mus musculus [16] = test: Percent increase in life span against P-388 leukemia in mice was determined at a dose of 150 mg/kg; assay type: functional; details: P388; how it was run: as §4
L1210 = test: Evaluated for cytotoxicity against L1210 mouse leukemia cells; assay type: functional; details: read-out: ID50 (the source's name)
How it was run: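 L1210 murine leukemia cells in Eagle's minimal essential medium with 15% fetal calf serum, streptomycin (100 μg/mL), penicillin (100 units/mL) and 0.05 mM 2-mercaptoethanol. Cells counted by Coulter counter after 48 h exposure. ID50 is the 50% growth-inhibitory dose. Triplicate assays, standard deviation ±10%.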

Mus musculus [17] = test: Antitumor activity was determined for survival range of mice against P-388 leukemia in mice at a dose of 150 mg/kg; assay type: functional; how it was run: as §2
Mus musculus [18] = test: Antitumor activity was determined for median survival of mice against P-388 leukemia in mice at a dose of 75 mg/kg; assay type: functional; how it was run: as §2
Mus musculus [19] = test: Antitumor activity was determined for 7-day average percent weight change against P-388 leukemia in mice at a dose of 300 mg/kg; assay type: functional; how it was run: as §1
Mus musculus [20] = test: Percent increase in life span against P-388 leukemia in mice was determined at a dose of 300 mg/kg; assay type: functional; details: P388; how it was run: as §4
Mus musculus [21] = test: Antitumor activity was determined for median survival of mice against P-388 leukemia in mice at a dose of 600 mg/kg; assay type: functional; how it was run: as §2
Mus musculus [22] = test: Antitumor activity was determined for average weight on day 1 against P-388 leukemia in mice at a dose of 300 mg/kg; assay type: functional; how it was run: as §3
P388 [23] = test: Antitumor activity was determined for median survival of mice against P-388 leukemia in mice at a dose of 30 mg/kg; assay type: functional, Mus musculus; how it was run: as §2
P388 [24] = test: Antitumor activity was determined for average 7-day weight change against P-388 leukemia in mice at a dose of 15 mg/kg; assay type: functional, Mus musculus; how it was run: as §2
P388 [25] = test: Antitumor activity was determined for average weight on day 1 against P-388 leukemia in mice at a dose of 15 mg/kg; assay type: functional, Mus musculus; how it was run: as §2
P388 [26] = test: Antitumor activity was determined for median survival of mice against P-388 leukemia in mice at a dose of 15 mg/kg; assay type: functional, Mus musculus; how it was run: as §2
P388 [27] = test: Antitumor activity was determined for survival range of mice against P-388 leukemia in mice at a dose of 15 mg/kg; assay type: functional, Mus musculus; how it was run: as §2
P388 [28] = test: Percent increase in life span against P-388 leukemia in mice was determined at a dose of 30 mg/kg; assay type: functional; details: Mus musculus; how it was run: as §4
P388 [29] = test: Antitumor activity was determined for average weight on day 1 against P-388 leukemia in mice at a dose of 30 mg/kg; assay type: functional, Mus musculus; how it was run: as §2
P388 [30] = test: Antitumor activity was determined for survival range of mice against P-388 leukemia in mice at a dose of 30 mg/kg; assay type: functional, Mus musculus; how it was run: as §2
P388 [31] = test: Antitumor activity was determined for 7-day average percent weight change against P-388 leukemia in mice at a dose of 30 mg/kg; assay type: functional, Mus musculus; how it was run: as §2
P388 [32] = test: Percent increase in life span against P-388 leukemia in mice was determined at a dose of 15 mg/kg; assay type: functional; details: Mus musculus; how it was run: as §4
P388 [33] = test: Antitumor activity was determined for average 7-day weight change against P-388 leukemia in mice at a dose of 30 mg/kg; assay type: functional, Mus musculus; how it was run: as §2
P388 [34] = test: Antitumor activity was determined for 7-day average percent weight change against P-388 leukemia in mice at a dose of 15 mg/kg; assay type: functional, Mus musculus; how it was run: as §2

SMILES: CCCCSC[C@H]1OC(n2cc(F)c(=O)[nH]c2=O)[C@H](O)[C@@H]1O (stereo partly specified)
- Average weight (Mus musculus [1]): 2 g mouse-1
- Survival range (Mus musculus [2]): 11
- Average weight (Mus musculus [3]): -0.4 g mouse-1
- Survival range (Mus musculus [4]): 11
- Average weight (Mus musculus [5]): 27.8 g mouse-1
- Average weight (Mus musculus [6]): 1.4 g mouse-1
- Survival range (Mus musculus [7]): 3
- Survival median (Mus musculus [8]): 11
- Weight change (Mus musculus [9]): 8%
- Average weight (Mus musculus [10]): 26.4 g mouse-1
- ILS at 75 mg/kg (Mus musculus [11]): -9%
- Average weight (Mus musculus [12]): 26.6 g mouse-1
- Survival median (Mus musculus [13]): 11
- Weight change (Mus musculus [14]): 5%
- ILS at 600 mg/kg (Mus musculus [15]): -67%
- ILS at 150 mg/kg (Mus musculus [16]): -9%
- IC50 (L1210): 270 µM
- Survival range (Mus musculus [17]): 10
- Survival median (Mus musculus [18]): 11
- Weight change (Mus musculus [19]): -1%
- ILS at 300 mg/kg (Mus musculus [20]): -9%
- Survival median (Mus musculus [21]): 4
- Average weight (Mus musculus [22]): 28 g mouse-1

SMILES: O=c1[nH]cc(F)c(=O)[nH]1 [FLUOROURACIL]
- Survival median (P388 [23]): 21
- Average weight (P388 [24]): 0.4 g mouse-1
- Average weight (P388 [25]): 24.4 g mouse-1
- Survival median (P388 [26]): 19
- Survival range (P388 [27]): 15
- ILS at 30 mg/kg (P388 [28]): 91%
- Average weight (P388 [29]): 24.2 g mouse-1
- Survival range (P388 [30]): 11
- IC50 (L1210): 1 µM
- Weight change (P388 [31]): -13%
- ILS at 15 mg/kg (P388 [32]): 73%
- Average weight (P388 [33]): -3.2 g mouse-1
- Weight change (P388 [34]): 2%
